Legend:
[1] = target: Acetylcholine receptor (Torpedo californica) (UniProt P02710+P02712+P02718+P02714); assay: Antagonist activity against Nicotinic acetylcholine receptor (nAChR) of isolated Torpedo; assay type: functional
Summary of the method: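 Ethidium fluorescence displacement used nAChR-rich membranes from frozen Torpedo californica electric organ (1 µM receptor) with ethidium 7 µM and carbachol 1 mM in 50 mM NaPi, pH 7.4. Competing ligand was added stepwise, with excitation at 480 nm and emission read at 540-740 nm. Kapp was derived by a logarithmic formula (Herz et al.).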

[2] = Antagonist activity against Nicotinic acetylcholine receptor (nAChR) of isolated Frog rectus Abdominis Muscle; assay type: functional, tissue-based; conditions: Amphibia
[3] = target: Muscarinic acetylcholine receptor M3 (Cavia porcellus) (UniProt Q8VH26); assay: Antagonist activity against Muscarinic acetylcholine receptor M3 of isolated Guinea Pig Longitudinal ileum; assay type: functional, tissue-based
Chain of Muscarinic acetylcholine receptor M3 (Cavia porcellus) (Q8VH26 1-587): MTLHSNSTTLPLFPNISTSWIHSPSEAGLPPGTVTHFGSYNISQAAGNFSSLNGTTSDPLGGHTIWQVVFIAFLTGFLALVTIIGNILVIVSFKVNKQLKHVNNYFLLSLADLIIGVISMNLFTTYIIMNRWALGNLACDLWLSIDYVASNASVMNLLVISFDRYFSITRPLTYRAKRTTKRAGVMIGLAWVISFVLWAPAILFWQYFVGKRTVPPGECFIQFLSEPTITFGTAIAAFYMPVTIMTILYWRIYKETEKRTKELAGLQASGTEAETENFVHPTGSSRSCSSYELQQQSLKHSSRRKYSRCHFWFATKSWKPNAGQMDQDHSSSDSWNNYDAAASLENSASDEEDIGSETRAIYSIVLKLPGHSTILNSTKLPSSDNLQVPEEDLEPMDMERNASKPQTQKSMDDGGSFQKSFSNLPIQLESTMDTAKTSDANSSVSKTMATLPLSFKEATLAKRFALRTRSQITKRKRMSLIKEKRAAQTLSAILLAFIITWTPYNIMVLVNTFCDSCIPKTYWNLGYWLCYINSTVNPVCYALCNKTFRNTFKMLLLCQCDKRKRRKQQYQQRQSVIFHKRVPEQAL
Summary of the method: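 Guinea pig terminal ileum longitudinal muscle (2 cm segments) in PSS, with tension recorded isotonically. After ≥30 min equilibration, APE curves (0.01-0.5 µM) were run at 30 min intervals, the second serving as control. A new curve followed 60 min antagonist incubation, with the antagonist at a single 5 µM concentration in triplicate. EC50 was estimated graphically, with untreated parallel tissues as controls.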

[4] = system: Muscarinic acetylcholine receptor M2 (Cavia porcellus); assay: Antagonist activity against Muscarinic acetylcholine receptor M2 of isolated Guinea Pig Left artium
[5] = target: T1, Acetylcholine receptor subunit delta (Torpedo californica) (UniProt P02718); conditions: fish
T1 sequence (whole entry): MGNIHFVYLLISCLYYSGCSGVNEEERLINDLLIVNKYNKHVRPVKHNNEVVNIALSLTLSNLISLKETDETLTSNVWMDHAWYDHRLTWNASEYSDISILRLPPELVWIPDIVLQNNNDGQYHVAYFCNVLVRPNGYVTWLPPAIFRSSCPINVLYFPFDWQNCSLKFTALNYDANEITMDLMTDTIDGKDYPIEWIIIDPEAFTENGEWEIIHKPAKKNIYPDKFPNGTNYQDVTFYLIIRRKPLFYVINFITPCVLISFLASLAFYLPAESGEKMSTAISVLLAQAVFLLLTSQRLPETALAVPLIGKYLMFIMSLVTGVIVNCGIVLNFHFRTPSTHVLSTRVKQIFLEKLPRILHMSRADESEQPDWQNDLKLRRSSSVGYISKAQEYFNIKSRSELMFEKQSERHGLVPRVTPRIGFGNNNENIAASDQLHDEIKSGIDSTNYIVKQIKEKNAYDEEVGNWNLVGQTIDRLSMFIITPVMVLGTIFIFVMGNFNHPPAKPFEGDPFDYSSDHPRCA

Acetylcholinesterase = Acetylcholinesterase (Homo sapiens, UniProt P22303); assay: Inhibitory activity on Acetylcholinesterase (AChE) from human erythrocytes
Chain of Acetylcholinesterase (P22303 whole entry): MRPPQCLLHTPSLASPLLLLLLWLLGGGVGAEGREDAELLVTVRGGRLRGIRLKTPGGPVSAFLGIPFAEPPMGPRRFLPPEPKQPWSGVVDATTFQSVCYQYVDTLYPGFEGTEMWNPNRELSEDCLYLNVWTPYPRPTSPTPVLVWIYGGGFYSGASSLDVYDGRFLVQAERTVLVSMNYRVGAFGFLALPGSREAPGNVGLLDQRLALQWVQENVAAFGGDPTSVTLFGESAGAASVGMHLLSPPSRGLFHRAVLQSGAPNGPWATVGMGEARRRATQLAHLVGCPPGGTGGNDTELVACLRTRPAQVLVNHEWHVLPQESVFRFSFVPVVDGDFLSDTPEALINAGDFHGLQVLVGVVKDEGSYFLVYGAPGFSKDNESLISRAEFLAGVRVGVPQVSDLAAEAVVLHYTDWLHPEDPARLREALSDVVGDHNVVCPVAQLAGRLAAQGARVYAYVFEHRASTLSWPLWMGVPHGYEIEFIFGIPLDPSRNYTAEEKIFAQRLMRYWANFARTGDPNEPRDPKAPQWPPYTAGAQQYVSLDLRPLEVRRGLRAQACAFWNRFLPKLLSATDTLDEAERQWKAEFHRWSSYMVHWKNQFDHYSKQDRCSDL

COc1ccccc1CN1CCCCCCN(C)CCCCCCCCN(C)CCCCCCN(Cc2ccccc2OC)Cc2ccc(cc2)C1
pKapp [1]: 6.43
IC50 [2]: 3470 nM

COc1ccccc1CNCCCCCCNCCCCCCCCCCCCNCCCCCCNCc1ccccc1OC
pKB [3]: 5.98
pKapp [1]: 5.66
pKB [4]: 7.35

COc1ccccc1CN1CCCCCCCCN(Cc2ccccc2OC)CCCCCCNCc2ccc(cc2)-c2ccc(cc2)CNCCCCCC1
pKapp [5]: 5.48
IC50 [2]: 1200 nM

COc1ccccc1CNCCCCCCNCCCCCCCCNCCCCCCNCc1ccccc1OC [METHOCTRAMINE]
pKB [3]: 6.14
pKapp [1]: 6.21
IC50 [2]: 1170 nM

COc1ccccc1CN1CCCCCCCCN(Cc2ccccc2OC)C(=O)CCCCCNCc2ccc(cc2)-c2ccc(cc2)CNCCCCCC1=O
pKB [3]: < 5
pKapp [1]: 6.64
pKB [4]: < 5
IC50 (Acetylcholinesterase): 3390 nM
IC50 [2]: 589 nM

COc1ccccc1CN1CCCCCCCCN(Cc2ccccc2OC)CCCCCCNCc2ccc(cc2)Cc2ccc(cc2)CNCCCCCC1
pKB [3]: < 5
pKapp [1]: 6.26
IC50 [2]: 191 nM

CN1CCCCCCCCN(C)CCCCCCNCc2ccc(cc2)-c2ccc(cc2)CNCCCCCC1
pKapp [1]: < 4
IC50 [2]: 4270 nM

COc1ccccc1CN1CCCCCC(=O)N(C)CCCCCCCCN(C)C(=O)CCCCCN(Cc2ccccc2OC)Cc2ccc(cc2)-c2ccc(cc2)C1
pKapp [1]: 5.1
IC50 (Acetylcholinesterase): 53700 nM
IC50 [2]: 525 nM

COc1ccccc1CN(C)CCCCCC(=O)N(C)CCCCCCCCN(C)C(=O)CCCCCN(C)Cc1ccccc1OC
pKB [3]: 5.55
pKapp [1]: 4.99
pKB [4]: 6.39

COc1ccccc1CNCCCCCCNCc1ccc(-c2ccc(-c3ccc(CNCCCCCCNCc4ccccc4OC)cc3)cc2)cc1
pKB [3]: < 5
pKapp [1]: 6.35
pKB [4]: < 5
IC50 [2]: 501 nM

COc1ccccc1CN1CCCCCCN(C)CCCCCCCCN(C)CCCCCCN(Cc2ccccc2OC)Cc2ccc(cc2)-c2ccc(cc2)C1
pKapp [1]: 6.35
IC50 [2]: 447 nM

COc1ccccc1CN1CCCCCCCCN(Cc2ccccc2OC)C(=O)CCCCCNCc2ccc(cc2)CNCCCCCC1=O
pKB [3]: < 5
pKapp [1]: 6.47
pKB [4]: < 5
IC50 (Acetylcholinesterase): 1410 nM
IC50 [2]: 170 nM

COc1ccccc1CN1CCCCCCCCN(Cc2ccccc2OC)CCCCCCNCc2ccc(cc2)CNCCCCCC1
pKapp [5]: 6.01
IC50 [2]: 324 nM

COc1ccccc1CN1CCCCCCN(C)CCCCCCCCN(C)CCCCCCN(Cc2ccccc2OC)Cc2ccc(cc2)Cc2ccc(cc2)C1
pKB [3]: < 5
pKapp [1]: 6.21
pKB [4]: < 5
IC50 [2]: 229 nM

COc1ccccc1CN(CCCCCCN)CCCCCCCCN(CCCCCCN)Cc1ccccc1OC
pKapp [5]: 6.4
IC50 [2]: 331 nM

COc1ccccc1CN(CCCCCCCCN(Cc1ccccc1OC)C(=O)CCCCCN)C(=O)CCCCCN
pKapp [1]: 6.46
IC50 (Acetylcholinesterase): 33100 nM
IC50 [2]: 158 nM

Reference: ChEMBL document CHEMBL1135995, “Structure-activity relationships of methoctramine-related polyamines as muscular nicotinic receptor noncompetitive antagonists. 3. Effect of inserting the tetraamine backbone into a macrocyclic structure” (J Med Chem, 2002)
